For assay [1], the target named is Microtubule-associated protein tau (Homo sapiens) (UniProt P10636). Nature of the assay: Inhibition of heparin-induced 4R tau (unknown origin) aggregation at 200 uM after 24 hrs by filter trap assay. Summed up:
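Heparin-induced fibrillisation of 4R tau in PBS with 200 μM compound, 37 °C, 24 h. Fibrils diluted to 0.8 μM tau in 2% SDS, vacuum-filtered through membrane, washed twice with 2% SDS, probed with 4R tau-specific antibody, chemiluminescent dot detection and densitometry; 7 independent experiments.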

For assay [2] the target is unchanged. Briefly: Induction of heparin-induced recombinant 4R tau (unknown origin) fibril oxidation at cysteine residues at 200 uM after 2 hrs by oregon green binding assay. Summed up: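 Recombinant 4R tau (10 μM) fibrillised with 40 μM heparin in sodium acetate buffer pH 7, ± 200 μM compound, 37 °C, 2 h. Controls reduced with 1 mM DTT or oxidised with 20% v/v DMSO. Then labeled with Oregon green-iodoacetamide 30 min at room temperature, SDS-PAGE, fluorescence imaging. Band intensity normalized to Coomassie-stained total tau; 5 independent experiments.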

The target is the same in assay [3]. Briefly: Inhibition of heparin-induced 4R tau (unknown origin) aggregation at 100 uM after 3 days by ThT fluorescence assay relative to control. An outline of the steps:
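20 μM 4R tau plus 5 μM heparin (avg MW 15 000) in 100 mM sodium acetate pH 7.0, ± 100 μM compound, incubated 3 days at 37 °C with 1 mM DTT added daily. ThT 12.5 μM then added, 1 h at room temperature. Spectra read with excitation 440 nm, emission 450–750 nm; intensity at emission maximum compared with tau alone.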

SMILES strings stand for the structures. Calls of active or inactive are those of the source. No cut-off for these calls is given here.

Sequence of Microtubule-associated protein tau (Homo sapiens) (P10636 whole entry): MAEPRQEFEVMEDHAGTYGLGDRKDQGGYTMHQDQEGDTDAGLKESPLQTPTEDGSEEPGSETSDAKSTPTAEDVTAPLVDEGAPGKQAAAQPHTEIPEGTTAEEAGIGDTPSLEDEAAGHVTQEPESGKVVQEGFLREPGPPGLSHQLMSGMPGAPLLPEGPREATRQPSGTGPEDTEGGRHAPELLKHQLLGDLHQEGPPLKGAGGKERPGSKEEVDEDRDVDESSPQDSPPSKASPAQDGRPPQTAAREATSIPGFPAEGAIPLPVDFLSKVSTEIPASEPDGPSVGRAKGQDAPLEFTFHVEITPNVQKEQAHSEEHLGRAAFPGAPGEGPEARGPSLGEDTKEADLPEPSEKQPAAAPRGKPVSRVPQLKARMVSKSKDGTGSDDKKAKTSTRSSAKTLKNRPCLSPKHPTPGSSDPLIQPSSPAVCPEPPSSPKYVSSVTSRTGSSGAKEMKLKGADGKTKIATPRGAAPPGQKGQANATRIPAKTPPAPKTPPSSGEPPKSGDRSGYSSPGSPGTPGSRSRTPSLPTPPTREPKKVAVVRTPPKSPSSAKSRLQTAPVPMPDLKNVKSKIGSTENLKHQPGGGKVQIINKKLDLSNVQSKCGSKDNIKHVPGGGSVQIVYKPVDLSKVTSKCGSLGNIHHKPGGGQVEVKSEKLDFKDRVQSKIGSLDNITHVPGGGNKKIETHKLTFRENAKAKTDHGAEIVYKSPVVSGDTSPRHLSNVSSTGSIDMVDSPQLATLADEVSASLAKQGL

`Nc1scc(/C(=N/O)C(=O)NC2CC2)c1C(=O)Nc1ccc(F)cc1`: the inhibition result in assay [1] was “Active”. In assay [2], the result was Active.
Turning to `C=CCO/N=C(\C(=O)NC1CC1)c1csc(N)c1C(=O)Nc1ccc(F)cc1`, in assay [3], the inhibition was 33%. Besides, in assay [1], the inhibition result is “Active”. The outcome in assay [2] was inactive.
`Nc1scc2c(C(=O)NC3CC3)nn(-c3ccc(F)cc3)c(=O)c12` displayed an inhibition in assay [3] of 51%. In assay [1], the inhibition result is “Active”. Besides, in assay [2], the outcome was Active.
On to `Nc1scc(/C(=N/O)C(=O)NC2CC2)c1C(=O)NC12CC3CC(CC(C3)C1)C2`, for which the inhibition in assay [3] was 30%. Moreover, the inhibition entry in assay [1] is “Active”. In addition, the outcome in assay [2] was Active.

The record behind these values is ChEMBL document CHEMBL4261481, “Ring-opened aminothienopyridazines as novel tau aggregation inhibitors” (Medchemcomm, 2017).
